For orientation: IC50 means the concentration at which inhibition is half-maximal. Usually inhibition stands for how much of the control response was suppressed. In general, CL/F refers to clearance divided by bioavailability, as obtained after extravascular dosing. The term bioavailability denotes dose-corrected exposure relative to a reference, in per cent. In general, Cmax refers to the highest concentration seen after dosing. As a reminder, the solubility is the dissolved amount per volume that the medium holds. The term half-life denotes the time needed for the level to fall by half in the phase considered. A word on the ED50: it is the dose at which the effect has come halfway, by size or by number of responders. The AUC is concentration integrated over time.

Series [1] has as its target T1, Arachidonate 5-lipoxygenase-activating protein (Homo sapiens, UniProt P20292).
T1 sequence (P20292 whole entry): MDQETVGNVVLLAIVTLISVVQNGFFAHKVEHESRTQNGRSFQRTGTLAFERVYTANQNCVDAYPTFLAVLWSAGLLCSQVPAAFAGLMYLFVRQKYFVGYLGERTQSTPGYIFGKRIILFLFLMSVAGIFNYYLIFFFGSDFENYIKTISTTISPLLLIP
Briefly: Binding affinity to FLAP in human PMN derived membrane. Format: cell membranes. In a few lines: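 FLAP binding measured in membranes derived from human polymorphonuclear leukocytes (PMN). IC50 values are the average of n ≥ 3.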

Series [2] addresses CYP2C9 (Homo sapiens, UniProt P11712). Briefly: Inhibition of CYP2C9 at 10 uM. Format: ADME.
The target in series [3] is CYP3A4 (Homo sapiens, UniProt P08684). Briefly: Inhibition of CYP3A4 at 10 uM. Format: ADME.
The nature of series [4]: Clearance in rat at 10 mg/kg, po. Format: ADME, organism-based. Further details: dose 10 mg/kg, route oral. To be noted: in vivo. In a few lines: (§1)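 Rat, oral dosing at 10 mg/kg given as the sodium carboxylate salt. Read-outs: F, clearance, Cmax, AUC and half-life.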
The test system of series [5] is Blood. Nature of the series: Inhibition of LTB4 production in calcium ionophore treated A23187 human whole blood after 15 mins. To be noted: 0.25 h. Format: functional, tissue-based.
The nature of series [6]: Bioavailability in rat at 10 mg/kg. Format: ADME, organism-based. Particulars: in vivo. In a few lines:
as §1

Series [7] is described as follows: Inhibition of LTB4 production in calcium ionophore A23187 treated human leukocytes. Particulars: Leukocyte. Format: functional, cell-based. In a few lines:
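Human leukocytes challenged with calcium ionophore; LTB4 produced by the cells was measured. IC50 is the average of n ≥ 3.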

A short description of series [8]: Cmax in rat at 10 mg/kg, po. Format: ADME, organism-based. To be noted: in vivo. Further details: dose 10 mg/kg, route oral. In a few lines:
as §1

A short description of series [9]: Solubility in water. Format: physicochemical.
A short description of series [10]: Half life in rat at 10 mg/kg, po. Format: ADME, organism-based. Further details: dose 10 mg/kg, route oral. To be noted: in vivo. In a few lines:
as §1

Series [11] has as its system Rattus norvegicus. Nature of the series: Reduction of LTB4 production in lung lavage fluid of calcium ionophore A23187 treated rat bronchoalveolar lavage model at 3 mg/kg, po administered 16 hrs prior to calcium ionophore A23187 challenge. Format: functional. On the set-up: scale not given: the % may be the effect or the level left. In a few lines:
(§2)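 Rat BAL model. 3 mg/kg given orally 16 h before ionophore challenge. LTB4 and CysLT inhibition measured in lavage fluid; average plasma levels measured at that time point.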

For series [12], the system named is Rattus norvegicus. Nature of the series: Reduction of CysLT production in lung lavage fluid of calcium ionophore A23187 treated rat bronchoalveolar lavage model at 10 mg/kg, po administered 4 hrs prior to calcium ionophore A23187 challenge. Format: functional. On the set-up: scale not given: the % may be the effect or the level left. In a few lines:
(§3)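 Rat bronchoalveolar lavage model. Oral dose of 10 mg/kg as the sodium carboxylate salt, given 4 h before ionophore challenge. LTB4 and CysLT measured in lung lavage fluid; average plasma levels taken 3 h post dose.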

Series [13] in a line: Plasma concentration in calcium ionophore A23187 treated rat bronchoalveolar lavage model at 10 mg/kg, po administered 4 hrs prior to calcium ionophore A23187 challenge measured 3 hrs after post dose. Further details: dose 10 mg/kg, route oral. Format: ADME, organism-based. In a few lines:
as §3

Series [14] relates to Blood. Briefly: Inhibition of LTB4 production in calcium ionophore treated A23187 human whole blood after 5 hrs. Format: functional, tissue-based. In a few lines:
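Human whole blood incubated with compound for an extended 5 h before ionophore challenge; LTB4 production measured. IC50 from n = 6, each n the average of two donors.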

For series [15], the system named is Rattus norvegicus. Nature of the series: Reduction of CysLT production in lung lavage fluid of po dosed calcium ionophore A23187 treated rat bronchoalveolar lavage model administered 4 hrs prior to calcium ionophore A23187 challenge. Format: functional. In a few lines: (§4)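 Rat BAL model. Oral dose-response study with dosing 4 h before ionophore challenge; ED50 for LTB4 and CysLT in lavage fluid.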

Series [16] has as its target Cytochrome P450 3A4 (Homo sapiens, UniProt P08684). Nature of the series: Induction of CYP3A4 activity. Format: ADME. In a few lines: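 CYP3A4 induction assay measuring a compound's ability to raise CYP enzyme activity.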
Series [17] deals with Blood. Nature of the series: Reduction of LTB4 production in rat blood after 4 hrs. Format: functional, tissue-based. In a few lines: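 Rat blood incubated with compound for 4 h, then ionophore challenge; inhibition of LTB4 production measured; IC50.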
Series [18] is described as follows: Solubility in 0.9% saline. Format: physicochemical.
For series [19], the system named is Rattus norvegicus. Nature of the series: Reduction of LTB4 production in lung lavage fluid of calcium ionophore A23187 treated rat bronchoalveolar lavage model at 10 mg/kg, po administered 4 hrs prior to calcium ionophore A23187 challenge. Format: functional. On the set-up: scale not given: the % may be the effect or the level left. In a few lines:
as §3

Series [20] has as its target Cytochrome P450 2C9 (Homo sapiens, UniProt P11712). Nature of the series: Inhibition of CYP2C9. Format: ADME.
Series [21] can be described thus: Plasma concentration in calcium ionophore A23187 treated rat bronchoalveolar lavage model at 3 mg/kg, po administered 16 hrs prior to calcium ionophore A23187 challenge. Format: ADME, organism-based. On the set-up: dose 3 mg/kg, route oral. In a few lines: as §2
The subject of series [22] is Blood. Nature of the series: Reduction of LTB4 production in rat blood after 3 hrs. Format: functional, tissue-based.
Series [23] has as its target Cytochrome P450 2D6 (Homo sapiens, UniProt P10635). Briefly: Inhibition of CYP2D6. Format: ADME.
Series [24] concerns Rattus norvegicus. Nature of the series: Reduction of LTB4 production in lung lavage fluid of po dosed calcium ionophore A23187 treated rat bronchoalveolar lavage model administered 4 hrs prior to calcium ionophore A23187 challenge. Format: functional. In a few lines:
as §4

The subject of series [25] is Rattus norvegicus. Nature of the series: Reduction of CysLT production in lung lavage fluid of calcium ionophore A23187 treated rat bronchoalveolar lavage model at 3 mg/kg, po administered 16 hrs prior to calcium ionophore A23187 challenge. Format: functional. On the set-up: scale not given: the % may be the effect or the level left. In a few lines:
as §2

Series [26] is described as follows: AUC in rat at 10 mg/kg, po. Format: ADME, organism-based. To be noted: plasma. Further details: dose 10 mg/kg, route oral. In a few lines: as §1

Converted amounts (≈) assume the structure as drawn.

Cytochrome P450 2C9, sequence (P11712 whole entry): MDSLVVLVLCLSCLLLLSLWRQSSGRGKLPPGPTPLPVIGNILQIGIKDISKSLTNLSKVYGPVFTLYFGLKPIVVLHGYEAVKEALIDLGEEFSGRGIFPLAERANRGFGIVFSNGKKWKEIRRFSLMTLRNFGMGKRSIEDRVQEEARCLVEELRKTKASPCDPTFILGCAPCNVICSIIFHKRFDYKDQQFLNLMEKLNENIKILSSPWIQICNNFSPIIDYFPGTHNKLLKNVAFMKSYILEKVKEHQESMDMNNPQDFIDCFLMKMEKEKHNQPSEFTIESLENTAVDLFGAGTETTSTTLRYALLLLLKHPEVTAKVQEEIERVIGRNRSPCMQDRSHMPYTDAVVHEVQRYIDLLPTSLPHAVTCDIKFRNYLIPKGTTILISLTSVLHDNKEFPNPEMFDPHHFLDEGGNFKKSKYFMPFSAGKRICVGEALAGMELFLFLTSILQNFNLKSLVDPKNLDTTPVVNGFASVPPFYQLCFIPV
CYP2C9, sequence (P11712 whole entry): as above
CYP3A4, sequence (P08684 whole entry): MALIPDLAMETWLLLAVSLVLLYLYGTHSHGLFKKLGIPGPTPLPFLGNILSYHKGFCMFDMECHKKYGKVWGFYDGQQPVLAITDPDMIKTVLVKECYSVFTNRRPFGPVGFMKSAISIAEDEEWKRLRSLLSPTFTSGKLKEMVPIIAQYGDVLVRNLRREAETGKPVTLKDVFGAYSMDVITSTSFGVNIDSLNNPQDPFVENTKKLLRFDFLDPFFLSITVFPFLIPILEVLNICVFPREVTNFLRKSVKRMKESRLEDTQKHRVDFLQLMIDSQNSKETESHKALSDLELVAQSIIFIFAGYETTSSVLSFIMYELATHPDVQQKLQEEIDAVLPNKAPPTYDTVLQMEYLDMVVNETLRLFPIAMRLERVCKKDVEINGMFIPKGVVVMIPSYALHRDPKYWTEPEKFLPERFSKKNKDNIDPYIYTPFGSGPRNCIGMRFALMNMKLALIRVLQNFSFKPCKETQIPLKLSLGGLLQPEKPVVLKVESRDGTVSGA
Cytochrome P450 3A4, sequence (P08684 whole entry): as above
Cytochrome P450 2D6, sequence (P10635 whole entry): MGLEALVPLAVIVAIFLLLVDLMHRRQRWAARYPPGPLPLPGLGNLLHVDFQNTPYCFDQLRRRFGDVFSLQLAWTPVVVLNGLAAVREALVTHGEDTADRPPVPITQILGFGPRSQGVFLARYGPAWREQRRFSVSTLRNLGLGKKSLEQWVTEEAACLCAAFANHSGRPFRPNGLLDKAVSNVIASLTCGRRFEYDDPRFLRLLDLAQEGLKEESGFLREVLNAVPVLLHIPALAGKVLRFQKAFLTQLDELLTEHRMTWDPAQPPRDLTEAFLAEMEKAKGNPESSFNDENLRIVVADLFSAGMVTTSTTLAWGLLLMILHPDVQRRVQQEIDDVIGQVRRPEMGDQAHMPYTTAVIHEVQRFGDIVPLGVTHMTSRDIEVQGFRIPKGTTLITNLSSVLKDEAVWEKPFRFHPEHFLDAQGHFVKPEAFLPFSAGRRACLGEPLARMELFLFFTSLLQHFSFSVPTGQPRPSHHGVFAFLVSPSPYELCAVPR

Turning to `CC(=O)N1c2ccccc2C[C@H]1COc1ccc2c(c1)c(SC(C)(C)C)c(CC(C)(C)C(=O)O)n2Cc1ccc(Cl)cc1`, the results for the IC50 in [1], in series [5] and in series [7] were 1.4 nM, 169 nM and 0.5 nM, respectively. The inhibition at 10 µM was determined as 96% in series [2] and 80% in [3]. The CL/F in series [4] was 25 mL/min/kg. Besides, in series [6], the bioavailability came to 11%. The compound further came in with a Cmax in series [8] of 270 nM.
`CC(=O)N1c2ccccc2C[C@H]1COc1ccc2c(c1)c(C(=O)C(C)(C)C)c(CC(C)(C)C(=O)[O-])n2Cc1ccc(Cl)cc1.[Na+]` had a bioavailability in [6] of 7%. The same compound displayed a Cmax in series [8] of 270 nM.
In the case of `COc1cnc(-c2ccc(Cn3c(CC(C)(C)C(=O)O)c(SC(C)(C)C)c4cc(OC[C@@H]5Cc6ccccc6N5C(C)=O)ccc43)cc2)nc1`, the IC50 in [1] turned out to be 2.2 nM; in series [14] it was 53 nM; in [17] it was 9 nM; in [5] it was 154 nM; in series [20] it was 3700 nM; in series [22], 125 nM. The IC50 in series [7] worked out at 0.6 nM. Besides, the figures for the solubility in series [9] and in [18] were 10000 µg/mL (≈ 14.4 mM) and 30 µg/mL (≈ 0.0433 mM), respectively. This compound had a half-life in series [10] of 6.8 h. The Activity is recorded as 77% in series [11]; 87% in series [12]; “Not Active” in series [16]; 98% in series [19]; 45% in series [25]. In addition, the concentration at 3 h in series [13] is 605 nM. Further, the ED50 is 1.4 mg/kg in series [15] and 0.8 mg/kg in series [24]. This compound came in with a CL/F in [4] of 11 mL/min/kg. Moreover, the concentration at 16 h in series [21] came out at 4 nM. Moreover, the INH in series [23] was > 30 µM. In series [6], this compound registered a bioavailability of 29%. In addition, the peak level in [8] (Cmax) was 1600 nM.
The compound `CC(C)(C)Sc1c(CC(C)(C)C(=O)O)n(Cc2ccc(Cl)cc2)c2ccc(OCc3ccc4ccccc4n3)cc12` [QUIFLAPON] yielded an IC50 in [20] of 500 nM.
With `CC(=O)N1CCC[C@H]1COc1ccc2c(c1)c(SC(C)(C)C)c(CC(C)(C)C(=O)O)n2Cc1ccc(Cl)cc1`, the figures for the IC50 in [1], in series [5] and in [7] were 6 nM, 403 nM and 16 nM, respectively. Also, the inhibition at 10 µM in series [2] came to 93%; in [3], 64%. Moreover, in series [4], the CL/F worked out at 20 mL/min/kg. This compound yielded a bioavailability in series [6] of 10%. For the same compound, the AUC in series [26] came to 1200 ng·h/mL.

For the origin of these results see ChEMBL document CHEMBL1153124, “5-Lipoxygenase-activating protein inhibitors. Part 2: 3-{5-((S)-1-Acetyl-2,3-dihydro-1H-indol-2-ylmethoxy)-3-tert-butylsulfanyl-1-[4-(5-methoxy-pyrimidin-2-yl)-benzyl]-1H-indol-2-yl}-2,2-dimethyl-propionic acid (AM679)--a potent FLAP inhibitor” (Bioorg Med Chem Lett, 2010).
